Measurements reported in the EternaBench riboswitch data.

Test system: MS2 coat protein
Experiment: apparent Kd, MS2 coat protein; higher = weaker binding; RNA-MaP array
Summary of the method: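 Designed RNAs were produced on an Illumina sequencing chip by transcription of sequenced DNA templates. Binding to fluorescently labeled MS2 coat protein (1.5 nM to 3 μM) was measured at room temperature with or without input ligand. The apparent Kd is the median of per-cluster binding-curve fits. Designs were excluded when measured on fewer than 10 clusters.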

[1] = designed as: OFF switch for flavin mononucleotide, no ligand
[2] = ligand present: flavin mononucleotide, designed as: OFF switch for flavin mononucleotide
[3] = designed as: ON switch for flavin mononucleotide, no ligand
[4] = ligand present: flavin mononucleotide, designed as: ON switch for flavin mononucleotide
[5] = designed as: ON switch for tryptophan, no ligand
[6] = ligand present: tryptophan, designed as: ON switch for tryptophan

Sequence: CGAGUGUGAGGAUAUCAGUUCAAUAGGGCUACGCCGUGUCGUGAGAAGGCACAUGAGGAUCACCCAUGUAAUAA
- apparent Kd [1]: 58.3 nM
- apparent Kd [2]: 122 nM

Sequence: AUAUCCUCAACAGGAUAUACACGUGACUAAAUGGUAGAAGGGUUAGCAGACGACAUGAGGAUCACCCAUGUUUAGGAUAAAGCG
- apparent Kd [3]: 10.7 nM
- apparent Kd [4]: 9.66 nM

Sequence: UUGUGUUCUUAGGAUAUACAACUUACCAUCAGAGUAGAAGGAAGGACAUGAGGAUCACCCAUGUGGGCUAGCAG
- apparent Kd [1]: 154 nM
- apparent Kd [2]: 21.7 nM

Sequence: AGAGUUAUUGAGAAGGAAACAUUGACAUGAGGAUCACCCAUGUACUUGGCUAAGGAGCCGAGUGUUUAGGAUAUCAUUCAGAUA
- apparent Kd [3]: 25.6 nM
- apparent Kd [4]: 9.33 nM

Sequence: UUGGUCCACAGACAUGAGGAUCACCCAUGUAGUAGUUGAAUGAGAAGGGCACUGGCUUGUCAGGUGCAGGAUAUCAGUCUAUGU
- apparent Kd [1]: 118 nM
- apparent Kd [2]: 106 nM

Sequence: AAGACGAAGAAGAAGGGCAUACAUGAGGAUCACCCAUGUGAAAAUGUGCUGAAAGAACAUAAAUUGCAGGAUAUUCACACAAGU
- apparent Kd [3]: 11.2 nM
- apparent Kd [4]: 6.42 nM

Sequence: AAUGGGUGAGAUCGUUUCAACAUGAGGAUCACCCAUGUUGACAGAAGGAGGUCUAAAUAGCUACCCUAGGAUAUGUCCAUGCGA
- apparent Kd [1]: 19.9 nM
- apparent Kd [2]: 31.9 nM

Sequence: UCGGUAUAUACAGGAUAUGGUCAAUACAUGAGGAUCACCCAUGUUAGAGCGGCAAAUAGGAUCUUCCAGAAGGGUACUUGCUUA
- apparent Kd [1]: 14.8 nM
- apparent Kd [2]: 11.5 nM

Sequence: CUGGAUCCGGGAGGAUAUAGACGUUCAGCCUCGUUGCUAACAAGACAUGAGGAUCACCCAUGUAUCUAGAAGGCCCGCCUGGGA
- apparent Kd [3]: 19.8 nM
- apparent Kd [4]: 13.8 nM

Sequence: AAAGGCGUAGGAUAUACAUGAGGAUCACCCAUGUAUCACAAUAACGAGGAAUGAAAGUGUAGAAGGACGAUAAC
- apparent Kd [1]: 7.48 nM
- apparent Kd [2]: 6.8 nM

Sequence: CGUUCAGUCCAGCGGUUACAUGAGGAUCACCCAUGUUUAGAGAGAAGGGUUGGCACCAGGAUGUAACAGGAUAUCUCGCUUACG
- apparent Kd [3]: 171 nM
- apparent Kd [4]: 71.5 nM

Sequence: GGAAGGACAGUUGAUACCAGUUUCAAAGGCGGUAAUCACUACAUGAGGAUCACCCAUGUCAACCCUUGGCAGCAAUAGACCGUGG
- apparent Kd (designed as: OFF switch for theophylline, no ligand): 18.8 nM
- apparent Kd (ligand present: theophylline, designed as: OFF switch for theophylline): 24 nM

Sequence: UGCGCGAGAGGAUAUUAUCGUAACUACAUGAGGAUCACCCAUGUUUCGCCCGUAGCUGGAUAAGAAGGCUCGAGUG
- apparent Kd [1]: 14.6 nM
- apparent Kd [2]: 20.7 nM

Sequence: AGUUACAUGAGGAUCACCCAUGUCCGGUUGCGAGGACCGGUACGGCCGCCACUCGGGUACAUCCCAGAAAAUACUGAAUGCCUGC
- apparent Kd [5]: 55.4 nM
- apparent Kd [6]: 51 nM

Sequence: CGUUAGCAGUAGAAGGUAGCCGGCAGGUCAGGGCGACCACAUGAGGAUCACCCAUGUCUAUGUUCUAAGGAUAUACUGACCCAA
- apparent Kd [1]: 5.2 nM
- apparent Kd [2]: 5.59 nM

Sequence: CGAAACAUGAGGAUCACCCAUGUGUAGAUCCUGCAAGCAUAUAGAAGGUCGUCACUCCGUCACGCGAAGGAUAUAUUAAGUGCC
- apparent Kd [1]: 210 nM
- apparent Kd [2]: 168 nM

Sequence: GGACACGAAGGAUAUACCCAAUGCCUGAGAAAACUCAUGGGACAUGAGGAUCACCCAUGUAGAAGGUCGUUAAA
- apparent Kd [1]: 558 nM
- apparent Kd [2]: 416 nM

Sequence: GGAAAGUCUGAGAAGGGAUGAAGACAUGAGGAUCACCCAUGUGAAGGCCACUGGCUCCACAAGUAUCAGGAUAUCAGCAUAGCG
- apparent Kd [3]: 36.3 nM
- apparent Kd [4]: 20.6 nM

Sequence: GCUACACAUGAGGAUCACCCAUGUCAGGUCACUGAAGGAUAUAUUACUUAAUCCUGGGUCAUAGAAGGUCAAUUGC
- apparent Kd [3]: 31.4 nM
- apparent Kd [4]: 21.9 nM

Sequence: CUUAUGAUCGAGGAUAUCACAAAUGGGCAGCGUUGAGAAGGCGACACAUGAGGAUCACCCAUGUAAUCAACAGU
- apparent Kd [1]: 18.4 nM
- apparent Kd [2]: 15.9 nM

Sequence: CAGUGAAGAGGAUAUACAUGAGGAUCACCCAUGUACCGUGGUCCAUAUCAUAAUUCGAGUAGAAGGCUUAACCA
- apparent Kd [1]: 114 nM
- apparent Kd [2]: 108 nM

Sequence: GGGAGAAAUGGAGGAUAUAUUAAAGCACAGCUGACAUGAGGAUCACCCAUGUGAAUUAAAGAUGCAUAGAAGGCCAAACUACAA
- apparent Kd [3]: 17.3 nM
- apparent Kd [4]: 11.8 nM

Sequence: AUCGGUAAAACUCAGGAUAUAGAAAUAGACACAUGAGGAUCACCCAUGUUAACUACACAAAGAAUCUAGAAGGGAGCAGGUGUCUA
- apparent Kd [3]: 78.2 nM
- apparent Kd [4]: 44.9 nM

Sequence: UCGUGCAGAUAGGAUAUAUAGUCACUGUCGUCUAUAGAAGGAUCUACAUGAGGAUCACCCAUGUAAUGUGAGUC
- apparent Kd [1]: 132 nM
- apparent Kd [2]: 30.6 nM

Sequence: CUCAGGCUGCGAGGAUAUCCGUCGAAUCAAACAGGAGAAGGCGCAUACAUGAGGAUCACCCAUGUGCUGACUUGUCCGUGAAUC
- apparent Kd [1]: 5.46 nM
- apparent Kd [2]: 6.37 nM

Sequence: UUUUUAGGACAAGGAUAUUGAAUCGCACAUGAGGAUCACCCAUGUCCUCUGCAUACAGCGGACUUCAAGAAGGUGUCGACCAAU
- apparent Kd [3]: 971 nM
- apparent Kd [4]: 832 nM

Sequence: AUCAUGAUUUUAGGAUAUAUGACGUUAUACAAUGGACAUGAGGAUCACCCAUGUAGUCGCGCUCUAUAGAAGGAAAGCUCAGUU
- apparent Kd [1]: 44.1 nM
- apparent Kd [2]: 36.5 nM

Sequence: UCUUGAGGCUAGGAUAUCAUACAUAAAAGCAACUGAGAAGGAGCCACAUGAGGAUCACCCAUGUAUCCGUUAUG
- apparent Kd [1]: 16.5 nM
- apparent Kd [2]: 71.6 nM

Sequence: UUAGUGGAACGGAAGGAUAUGAGCCACCCUACAUGAGGAUCACCCAUGUGAGCGUUGGCAGCGCAUCAGAAGGUCCUCCUACGAGU
- apparent Kd [3]: 6.63 nM
- apparent Kd [4]: 5.9 nM

Sequence: UCACACGUUGUAGGAUAUGUCACGCAUAGAACAUGAGGAUCACCCAUGUAUCCCUGUCAUGCCAGACAGAAGGACACUAACGCG
- apparent Kd [1]: 55.5 nM
- apparent Kd [2]: 129 nM

Sequence: GGAUUUGAUCCAGGAUAUUAACAAUCCUCAGAUCAAAAUACAUGAGGAUCACCCAUGUACUCAAAUAAGAAGGGGAUGGCGGCC
- apparent Kd [1]: 25.7 nM
- apparent Kd [2]: 20.5 nM

Sequence: CGGGUGUAGACAGGAUAUGCAAAUAAAGGUGAAGCAGAAGGGUCACAUGAGGAUCACCCAUGUCACUAAAUUGGCGGUAUAAGA
- apparent Kd [1]: 39 nM
- apparent Kd [2]: 159 nM

Sequence: UAUUUGUUGAAGAAGGAGCGUACAUGAGGAUCACCCAUGUCCAACGUCUACGCGGGUUAUGUUAGCUAGGAUAUUCCGAAAUGG
- apparent Kd [1]: 28.3 nM
- apparent Kd [2]: 22.1 nM

Sequence: UGCAGGCGAACAGGAUAUCACACAUGAGGAUCACCCAUGUAAACUACUUAAGAAAGGGAGCCUCGUGAGAAGGGUUUCUUUGGG
- apparent Kd [1]: 74.6 nM
- apparent Kd [2]: 60.1 nM

Sequence: CGUACAGUCGAAGGAUAUUCGCGGGAGUUUGCCGAAGAAGGUCGCUAGUAGGGUGACAUGCUGUGACAUGAGGAUCACCCAUGU
- apparent Kd [1]: 165 nM
- apparent Kd [2]: 239 nM

Sequence: CUGAAAGUAGAGGAUAUGUGAAUAGCAGCGAUGACAGAAGGCUACACAUGAGGAUCACCCAUGUAAUCCCGUGC
- apparent Kd [1]: 20.4 nM
- apparent Kd [2]: 28.1 nM

Sequence: ACAUGAGGAUCACCCAUGUCUCGGGUGCCGGUUUUUACCUAGAGAAGGUGCGCAACGCUGUCACGCAAGGAUAUCUCACGAACA
- apparent Kd [1]: 231 nM
- apparent Kd [2]: 184 nM

Sequence: AGGAGACGCAAGGAGGAUAUUCAUAUGGUAACAUGAGGAUCACCCAUGUAGUUCUAGUUGGGACUGAAGAAGGCCUUGCUAGCGCA
- apparent Kd [3]: 21.7 nM
- apparent Kd [4]: 11.3 nM

Sequence: GCUGCUCAUCAAAACUGGACAUGAGGAUCACCCAUGUCUUUGCAGGAUAUUGAUCGUCAGUACAUCAAGAAGGGCACGCGGCAA
- apparent Kd [3]: 12.9 nM
- apparent Kd [4]: 9.89 nM

Sequence: CCAAACACUGGAGGAUAUGCAAGAACAUGAGGAUCACCCAUGUAGUAACGAUAAAGAAAACAAGCGCAGAAGGCCACAUCUCUA
- apparent Kd [3]: 14.2 nM
- apparent Kd [4]: 6.49 nM

Sequence: UGGUCGCAGUGAGGAUAUCCAGUCUAGGCACACGGAGAAGGCACGCGACAUGAGGAUCACCCAUGUAGACGAUAUGCUCCAGGU
- apparent Kd [1]: 22.1 nM
- apparent Kd [2]: 31.3 nM

Sequence: UUCAUCAACACAGGAUAUUCCGUCACAUGAGGAUCACCCAUGUAGCGCGUAGAUUACGGGCUUUCGAAGAAGGGUGUAAAGUCC
- apparent Kd [3]: 54.2 nM
- apparent Kd [4]: 43.3 nM

Sequence: GCACGGCUAGAGAAGGGAAGGUGGAAGAGAUGUGAGGGACAUGAGGAUCACCCAUGUCUUACGAUUCAGGAUAUCUGAGAGGCU
- apparent Kd [1]: 10.2 nM
- apparent Kd [2]: 10.3 nM

Sequence: AAGCUCUCAGGAUAUACAUGAGGAUCACCCAUGUGGUCGUAUUUAAAGUGGAGCAGCAGUAGAAGGGAGGCGAC
- apparent Kd [1]: 24.5 nM
- apparent Kd [2]: 20.4 nM

Sequence: GUCAUGUUAGGAUAUACACGUACCCGCCGACAGCCAGCAAUGUAGAAGGAACAUGAGGAUCACCCAUGUCGUGG
- apparent Kd [1]: 15.2 nM
- apparent Kd [2]: 31.5 nM

Sequence: ACUAGCAUAGGAUAUCACCACAGGUACAUGAGGAUCACCCAUGUGAGACUAGCUAGCUGCUGAGAAGGAUGAAAGG
- apparent Kd [1]: 27.9 nM
- apparent Kd [2]: 23.6 nM

Sequence: CACUACAUGAGGAUCACCCAUGUCUUCCGACGAGGACCGGUACGGCCGCCACUCGAACCUCCAACUAAUACCUCAACCGUCUGAU
- apparent Kd [5]: 80.5 nM
- apparent Kd [6]: 54.6 nM

Sequence: GUUGACGAGUCAGGAUAUGAUUAGUGGGAGAAACAGCAACUCACAUGAGGAUCACCCAUGUAUGUUCAGAAGGGACGCCGAUCA
- apparent Kd [1]: 63.9 nM
- apparent Kd [2]: 183 nM
